Experimental data collected from several papers.
Compare with care: the assays were run in different laboratories.
Organism: Pseudomonas aeruginosa
Observed: microbial growth

| Compound | assay | test system | setting | MIC |
| --- | --- | --- | --- | --- |
| O=C(Nc1ccc(F)c(Cl)c1)c1cc(Cl)ccc1O | broth dilution | ATCC27853 | – | > 64 mg/L |
| O=C1NN=C(N=Cc2ccccc2O)C1=NNn1c(-c2ccccc2)nc2ccccc2c1=O | broth dilution | – | 24 h | 111 µM |
| N=C(N)NN=Cc1ccc(OC/C=C\COc2ccc(C=NNC(=N)N)cc2)cc1 | – | PA14 | 16 h | ≤ 51 mg/L |
| NC[C@H]1O[C@H](O[C@H]2[C@H](O)[C@@H](O[C@H]3O[C@H](CO)[C@@H](O)[C@H](N)[C@H]3O)[C@H](N)C[C@@H]2N)[C@H](N)C[C@@H]1O | broth dilution | CMCC10104 | – | 26.7 µM |
| O=c1cc(-c2ccc(O)cc2)oc2cc(O)cc(O)c12 | broth dilution | PAO1 | – | 128 mg/L |
| CC(C)Oc1c(NC(=O)c2ccc(NC(=O)[C@H](CC(N)=O)NC(=O)c3ccc(NC(=O)c4ccccc4[N+](=O)[O-])cc3)cc2)ccc(C(=O)Nc2ccc(C(=O)O)cc2)c1O | – | PA14 | – | > 64 mg/L |
| C[C@H]1COc2c(N3CCN(C)CC3)c(F)cc3c(=O)c(C(=O)O)cn1c23 | agar dilution | PAO1 | – | 4 mg/L |
| COc1c(C)c(OC(C)=O)c(C)c(O)c1C(=O)/C=C/c1ccccc1 | broth dilution | ATCC27853 | – | 5000 mg/L |
| CC1=NN(CNC(=O)c2ccccn2)C(=O)C1=NNn1c(-c2ccccc2)nc2ccccc2c1=O | broth dilution | – | 24 h | 52 µM |
| CN(C)CC(C)(C)CNc1nc(Cl)c2c(c1O)C(=O)C1=C(O)[C@]3(O)C(=O)C(C(N)=O)=C(O)[C@@H](N(C)C)[C@@H]3C[C@@H]1C2.Cl | broth dilution | ATCC27853 | – | 32 mg/L |
| CCCCCCC/C=C/C(=O)N1C(=O)/C(=C(/C)O)C(=O)C1Cc1ccc(OC(C)(C)C)cc1 (stereo not drawn) | – | PA01 | – | > 200 mg/L |
| CN(C)[C@@H]1C(O)=C(C(N)=O)C(=O)[C@@]2(O)C(O)=C3C(=O)c4c(cc5ccc(CN6CCCCC6)cc5c4O)C[C@H]3C[C@@H]12 | broth dilution | ATCC27853 | – | 32 mg/L |
| CC(C)CC1NC(=O)C(C(=O)NC(C(=O)NC2C(=O)N3C2SC(C)(C)C3C(=O)O)c2ccccc2)=C1O (stereo not drawn) | – | – | – | 12.5 mg/L |
| O=C(CCCCCC[P+](c1ccccc1)(c1ccccc1)c1ccccc1)Nc1cc(O)c(O)c(O)c1.[Br-] | broth dilution | ATCC27853 | 18 h | > 32 mg/L |
| CN(C)[C@@H]1C(O)=C(C(N)=O)C(=O)[C@@]2(O)C(O)=C3C(=O)c4c(O)c(-c5ccccc5)nc(Cl)c4C[C@H]3C[C@@H]12.Cl | broth dilution | ATCC27853 | – | > 32 mg/L |
| C/C(=C\c1ccc(C#N)cc1)C(=O)Nc1ccc(C(=O)N[C@@H](CC(N)=O)C(=O)Nc2ccc(C(=O)Nc3ccc(C(=O)Nc4ccc(C(=O)O)cc4)c(O)c3OCC(C)C)cc2)cc1 | – | PA14 | – | > 64 mg/L |
| COc1c2c(c(O)c3cc(CN(C)C)ccc13)C(=O)C1=C(O)[C@]3(O)C(=O)C(C(N)=O)=C(O)[C@@H](N(C)C)[C@@H]3C[C@@H]1C2 | broth dilution | ATCC27853 | – | 16 mg/L |
| Cc1nc(Cl)c2c(c1O)C(=O)C1=C(O)[C@]3(O)C(=O)C(C(N)=O)=C(O)[C@@H](N(C)C)[C@@H]3C[C@@H]1C2.Cl | broth dilution | ATCC27853 | – | > 32 mg/L |

| Compound | assay | test system | setting | MIC |
| --- | --- | --- | --- | --- |
| CCCCCCC#Cc1cncc(-c2nnc(SCc3ccc([N+](=O)[O-])cc3)n2C)c1 | – | – | – | ≥ 20 mg/L |
| COc1cccc(NCc2ccc(Oc3ccccn3)cc2)c1 | – | – | – | > 25 mg/L |
| CC(C)Oc1c(NC(=O)c2ccc(NC(=O)[C@H](CC(N)=O)NC(=O)c3ccc(NC(=O)c4ccc5c(c4)COC5=O)cc3)cc2)ccc(C(=O)Nc2ccc(C(=O)O)cc2)c1O | – | PA14 | – | > 64 mg/L |
| C=CCn1c(-c2ccc(Cl)c(Cl)c2)nc2ccccc21 | broth dilution | ATCC27853 | – | 512 mg/L |
| CC(C)Oc1c(NC(=O)c2ccc(NC(=O)[C@H](CC(N)=O)NC(=O)c3ccc(NC(=O)c4ccc(C#N)cc4)cc3)cc2)ccc(C(=O)O)c1O | – | PA14 | – | > 64 mg/L |
| Cc1ccc(C)n1-c1ccc(-c2nnco2)cc1 | broth dilution | ATCC10145 | 18 h | 4 mg/L |
| CC(C)Oc1c(NC(=O)c2ccc(NC(=O)[C@H](CC(N)=O)NC(=O)c3ccc(CNC(=O)c4ccc(C#N)cc4)cc3)cc2)ccc(C(=O)Nc2ccc(C(=O)O)cc2)c1O | – | PA14 | – | > 64 mg/L |
| CN(C)[C@@H]1C(O)=C(C(N)=O)C(=O)[C@@]2(O)C(O)=C3C(=O)c4c(cc5ccc(-c6cccnc6)cc5c4O)C[C@H]3C[C@@H]12 | broth dilution | ATCC27853 | – | 32 mg/L |
| CC(C)(C)OCC1NC(=O)C(C(=O)NC(C(=O)NC2C(=O)N3C2SC(C)(C)C3C(=O)O)c2ccccc2)=C1O (stereo not drawn) | – | – | – | 12.5 mg/L |
| CN(C)[C@@H]1C(O)=C(C(N)=O)C(=O)[C@@]2(O)C(O)=C3C(=O)c4c(O)cccc4[C@@](C)(O)[C@H]3C[C@@H]12 | – | ATCC27853 | – | 8 mg/L |
| COc1c(C)c(OCc2ccccc2)c(C)c(O)c1C(=O)/C=C/c1ccccc1 | broth dilution | ATCC27853 | – | 5000 mg/L |
| Fc1ccc(NCc2ccc(Oc3ccccn3)cc2)cc1 | – | – | – | > 12.5 mg/L |
| CC(C)Oc1c(NC(=O)c2ccc(NC(=O)[C@H](CC(N)=O)NC(=O)c3ccc(NC(=O)c4ccc(C#N)cc4)cc3)cc2)ccc(C(=O)Nc2ccc(C(=O)O)cc2)c1O | – | PA14 | – | 2 mg/L |
| Cc1ccc(C)n1-c1ccc(-c2nnc(-c3ccc(Br)cc3)[nH]2)cc1 | broth dilution | ATCC10145 | 18 h | 125 mg/L |
| CC(C)COc1c(NC(=O)c2ccc(NC(=O)[C@H](CC(N)=O)NC(=O)c3ccc(NC(=O)c4ccc(C#N)cc4)cc3)cc2)ccc(C(=O)Nc2ccc(C(=O)O)cc2)c1O | – | PA14 | – | > 64 mg/L |
| CCCCCCC/C=C/C(=O)N1C(=O)/C(=C(/C)O)C(=O)C1CCC(=O)O (stereo not drawn) | – | PA01 | – | > 200 mg/L |
| CC(C)Oc1c(NC(=O)c2ccc(NC(=O)[C@H](CC(N)=O)NC(=O)c3ccc(NC(=O)c4ccc(S(C)(=O)=O)cc4)cc3)cc2)ccc(C(=O)Nc2ccc(C(=O)O)cc2)c1O | – | PA14 | – | > 64 mg/L |
| O=[N+]([O-])c1ccc(-c2nc3cc(Cl)ccc3[nH]2)o1 | broth dilution | ATCC27853 | – | > 64 mg/L |
